# Measurements from ChEMBL document CHEMBL1759858, “The novel anti-tumor agents of 4-triazol-1,8-naphthalimides: synthesis, cytotoxicity, DNA intercalation and photocleavage” (Eur J Med Chem, 2011).
# Activity calls are given as the source filed them. No cut-off for these calls is given here.
# Columns and labels:
# [1] = system: SMMC-7721; experiment: Cytotoxicity against human SMMC7721 cells after 48 hrs by MTT assay; type: functional, cell-based; conditions: SMMC-7721, 48 h
# Summary of the method: (§1)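 MCF-7 and 7721 cells were plated at 1 × 10⁵ cells/ml and exposed for 48 h to a concentration range of compound added from DMSO (final DMSO/medium below 0.001). MTT (5 mg/mL stock in PBS) was added for 3 h, and formazan was dissolved in SDS 200 g/L/50% formamide lysis buffer (pH 4.7). Absorbance was read at 570 nm, with ≥3 experiments. IC50 was taken from mean % absorbance plotted against concentration.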
# [2] = system: Calf thymus DNA; experiment: Binding affinity to calf thymus DNA assessed as DNA damage at increasing compound to DNA ratio by viscosity measurement; type: nucleic-acid assay; conditions: Bos taurus
# Summary of the method: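 Calf thymus DNA was dissolved in 30 mM Tris-HCl (pH 7.5), held overnight at 4 °C, sonicated for 10 min and filtered to remove insoluble material. Viscosity was then measured as the compound-to-DNA ratio was increased.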
# [3] = system: MCF7; experiment: Cytotoxicity against human MCF7 cells after 48 hrs by MTT assay; type: functional, cell-based; conditions: MCF7, 48 h; summary of the method: as §1
# [4] = system: Nucleic Acid; experiment: Induction of DNA cleavage measured using 2 hrs UV-irradiated Escherichia coli super coiled pBR322 DNA assessed as formation of relaxed open circular form 2 DNA at 100 uM by agarose gel electrophoresis; type: nucleic-acid assay
# Summary of the method: (§2)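 Supercoiled pBR322 plasmid (0.05 mM bp) in Tris-HCl (pH 7.5) was incubated with compound at 37 °C and irradiated with 365 nm UV for 2 h. Controls were DNA alone, with and without irradiation. Cleavage forms were resolved on 1% agarose gel electrophoresis.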
# [5] = system: HeLa; experiment: Cytotoxicity against human HeLa cells after 48 hrs by MTT assay; type: functional, cell-based
# [6] = system: SMMC-7721; experiment: Ratio of IC50 for amonafide to compound for human SMMC7721 cells; type: functional
# Summary of the method: (§3)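 The ratio compares IC50s from the 48 h MTT assay on MCF-7 or 7721 cells (1 × 10⁵ cells/ml, readout at 570 nm, ≥3 experiments). Amonafide was run as the control under the same conditions, and the ratio is its IC50 divided by the compound's.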
# [7] = system: Nucleic Acid; experiment: Induction of DNA cleavage measured using 2 hrs UV-irradiated Escherichia coli super coiled pBR322 DNA assessed as formation of linear form 3 DNA at 100 uM by agarose gel electrophoresis; type: nucleic-acid assay; summary of the method: as §2
# [8] = system: HeLa; experiment: Ratio of IC50 for amonafide to compound for human HeLa cells; type: functional
# [9] = system: MCF7; experiment: Ratio of IC50 for amonafide to compound for human MCF7 cells; type: functional; summary of the method: as §3
# [10] = system: Calf thymus DNA; experiment: Binding affinity to calf thymus DNA assessed as induction of hypochromatic effect by spectrophotometry; type: nucleic-acid assay; conditions: Bos taurus
# Summary of the method: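 UV-vis absorption spectra of a fixed compound concentration were recorded during stepwise addition of calf thymus DNA in 30 mM Tris-HCl (pH 7.5). Hypochromicity and bathochromic shift were monitored, and the binding constant was calculated from an equation applied to the absorbance data.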
# [11] = system: Calf thymus DNA; experiment: Binding affinity to calf thymus DNA at compound to DNA ratio of >0.20 to < 0.80 by circular dichroism; type: nucleic-acid assay; conditions: Bos taurus
# Summary of the method: (§4)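 CD spectra were recorded on calf thymus DNA at a fixed concentration in Tris-HCl buffer (pH 7.0). Compound was titrated at R (compound/DNA) ratios of 0.02, 0.04, 0.10, 0.16, 0.20, 0.30, 0.40, 0.60, 0.80, 1.00, 1.2 and 1.40, and compared with free DNA.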
# [12] = system: Calf thymus DNA; experiment: Binding affinity to calf thymus DNA at compound to DNA ratio of <= 0.20 by circular dichroism; type: nucleic-acid assay; conditions: Bos taurus; summary of the method: as §4
# [13] = system: Calf thymus DNA; experiment: Binding affinity to calf thymus DNA at compound to DNA ratio of > 0.80 by circular dichroism; type: nucleic-acid assay; conditions: Bos taurus; summary of the method: as §4
SMILES,IC50 [1] [µM],Activity [2],IC50 [3] [µM],Activity [4],IC50 [5] [µM],Ratio IC50 [6],Activity [7],Ratio IC50 [8],Ratio IC50 [9],Kb [10] [×10⁵ /M],Activity [11],Activity [12],Activity [13]
O=C1c2cccc3c(-n4cc(-c5ccccc5)nn4)ccc(c23)C(=O)N1CCO,> 100,inactive,> 100,Active,> 100,,,,,,,,
CN(C)CCN1C(=O)c2cccc3c(-n4cc(-c5ccccc5)nn4)ccc(c23)C1=O,0.463,Active,0.323,Active,1.02,9.2,Active,1.7,5.2,2.95,,,
O=C1c2cccc3c(-n4cc(-c5ccccc5)nn4)ccc(c23)C(=O)N1CCN1CCNCC1,1.54,,0.836,Active,96.7,,,,,,,,
CCN(CC)CCN1C(=O)c2cccc3c(-n4cc(-c5ccccc5)nn4)ccc(c23)C1=O,1.89,,1.09,Active,26.9,,Active,,,,Active,Active,inactive
CN(C)CCN1C(=O)c2cccc3cc(N)cc(c23)C1=O [AMONAFIDE],4.27,,1.68,,1.73,,,,,,,,
CCCCN1C(=O)c2cccc3c(-n4cc(-c5ccccc5)nn4)ccc(c23)C1=O,32.9,,19.5,Active,19.6,,,,,,,,
